Experimental data reported in ChEMBL document CHEMBL3868636, “New glutathione peroxidase mimetics-Insights into antioxidant and cytotoxic activity” (Bioorg Med Chem, 2017).
Activity calls are given as the source filed them. The rule behind the calls is not given here.

What was measured:
[1] = Cytotoxicity against human DU145 cells assessed as reduction in cell viability measured after 24 hrs by SRB assay; assay type: functional, cell-based; details: DU-145, 24 h
Summary of the method: (§1)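 DU-145 cells grown in MEM with 10% FBS, glutamine and pyruvate. PNT1A cells grown in RPMI 1640 with serum. Both seeded at 6.0 x 10^3 cells/well for 24 h, then treated 24 h with graded concentrations up to 40. Triplicate, IC50 calculated.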

[2] = Antioxidant activity assessed as H2O2 scavenging by measuring remaining dithiothreitol level at 0.1 equivalent after 5 mins by 1H NMR spectroscopy relative to control; assay type: functional
Summary of the method: (§2)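 Dithiothreitol oxidation by 30% H2O2 (3.0 eq) in CD3OD, catalysed by Se compound at 0.1 equiv. 1H NMR spectra taken right after H2O2 addition and then at set intervals. Remaining substrate derived from changes in signal integration.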

[3] = Antioxidant activity assessed as H2O2 scavenging by measuring remaining dithiothreitol level after 15 mins at 0.1 equivalent by 1H NMR spectroscopy relative to control; assay type: functional; summary of the method: as §2
[4] = Antioxidant activity assessed as H2O2 scavenging by measuring remaining dithiothreitol level at 0.1 equivalent after 3 mins by 1H NMR spectroscopy relative to control; assay type: functional; summary of the method: as §2
[5] = Antioxidant activity assessed as H2O2 scavenging by measuring remaining dithiothreitol level at 0.1 equivalent after 30 mins by 1H NMR spectroscopy relative to control; assay type: functional; summary of the method: as §2
[6] = Cytotoxicity against human MCF7 cells assessed as reduction in cell viability measured after 24 hrs by MTT assay; assay type: functional, cell-based; details: MCF7, 24 h
Summary of the method: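 MCF-7 cells grown in MEM with glutamine, non-essential amino acids, gentamycin and 10% heat-inactivated FBS at 37°C, 5% CO2. Seeded at 10^4 cells/well and left 24 h. Compounds at various concentrations or 0.1% DMSO vehicle for 24 h. MTT added for 2 h at 37°C. Formazan read at 540 nm against untreated control. Run in triplicate, IC50 reported.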

[7] = Antioxidant activity assessed as H2O2 scavenging by measuring remaining dithiothreitol level at 0.1 equivalent after 60 mins by 1H NMR spectroscopy relative to control; assay type: functional; summary of the method: as §2
[8] = Cytotoxicity against human PNT1A cells assessed as reduction in cell viability measured after 24 hrs by SRB assay; assay type: toxicity, cell-based; summary of the method: as §1
[9] = tested on: DU-145; assay: Inhibition of Akt-phosphorylation in human DU145 cells at 40 uM measured after 0.5 to 2 hrs by Western blot analysis; assay type: cell-based
Summary of the method: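 Cells treated with 40 μM compound for different times. Floating and attached cells lysed in Tris-HCl pH 7.5/NaCl/Triton X-100/SDS for 40 min on ice. Lysates run on 10–12% SDS-PAGE and blotted to PVDF. Primary antibody applied 1 h at room temperature, detection by ECL. p-Akt quantified by densitometry and normalised to β-actin.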

[10] = Antiproliferative activity against human A549 cells; assay type: functional, cell-based

Q: For `C=CCNC(=O)c1ccccc1[Se][Se]c1ccccc1C(=O)NCC=C`, which IC50 [1] is on record?
A: Its IC50 is 20.4 µM.

Q: And the Activity [2]?
A: The Activity was 36%.

Q: And the Activity [3]?
A: Its Activity is 12%.

Q: And the Activity [4]?
A: Its Activity is 59%.

Q: And the Activity [5]?
A: Its Activity is 0%.

Q: What about the IC50 [6] of the same compound?
A: The IC50 was 125 µM.

Q: And the Activity [7]?
A: The Activity was 0%.

Q: What does the source list for `CCCCn1[se]c2ccccc2c1=O`?
A: IC50 at 24 h [8]: > 40 µM; IC50 [1]: 20.8 µM; Activity [2]: 59%; Activity [3]: 41%; Activity [4]: 81%; Activity [5]: 32%; IC50 [6]: 13.8 µM; Activity [7]: 29%

Q: Which results are given for `CCCCNC(=O)c1ccccc1[Se][Se]c1ccccc1C(=O)NCCCC`?
A: IC50 [1]: > 40 µM; Activity [2]: 88%; Activity [3]: 82%; Activity [4]: 93%; Activity [5]: 77%; IC50 [6]: > 500 µM; Activity [7]: 73%

Q: Which results are given for `Cn1[se]c2ccccc2c1=O`?
A: IC50 at 24 h [8]: > 40 µM; IC50 [1]: 30.2 µM; Activity [2]: 65%; Activity [3]: 35%; Activity [4]: 78%; Activity [5]: 11%; IC50 [6]: 32.7 µM; Activity [7]: 0%

Q: Which Activity [2] does the source give for `O=c1c2ccccc2[se]n1-c1ccccc1` here?
A: The Activity was 75%.

Q: And the Activity [3]?
A: The Activity was 64%.

Q: And the Activity [4]?
A: The Activity was 84%.

Q: And the Activity [5]?
A: Its Activity is 58%.

Q: What about the Activity [7] of the same compound?
A: The Activity was 52%.

Q: With `C=CCn1[se]c2ccccc2c1=O` as the compound, how does the IC50 at 24 h [8] read?
A: The IC50 at 24 h was greater than 40 µM.

Q: And the IC50 [1]?
A: Its IC50 is 10.3 µM.

Q: And the Activity [2]?
A: The Activity was 69%.

Q: And the Activity [3]?
A: Its Activity is 58%.

Q: And the Activity [4]?
A: Its Activity is 76%.

Q: And the Activity [5]?
A: Its Activity is 53%.

Q: And the IC50 [6]?
A: The IC50 was 25.7 µM.

Q: What about the Activity [7] of the same compound?
A: Its Activity is 41%.

Q: Which IC50 at 24 h [8] does the source give for `O=c1c2ccccc2[se]n1C1CCCCC1` here?
A: The IC50 at 24 h was greater than 40 µM.

Q: What about the IC50 [1] of the same compound?
A: Its IC50 is 5.71 µM.

Q: And the Activity [2]?
A: Its Activity is 69%.

Q: And the Activity [3]?
A: The Activity was 62%.

Q: And the Activity [4]?
A: Its Activity is 75%.

Q: And the inhibition [9]?
A: Its inhibition is “Active”.

Q: And the Activity [5]?
A: The Activity was 55%.

Q: And the IC50 [6]?
A: Its IC50 is 7.31 µM.

Q: What about the Activity [7] of the same compound?
A: The Activity was 44%.

Q: What does the source list for `CC(C)CCn1[se]c2ccccc2c1=O`?
A: IC50 at 24 h [8]: > 40 µM; IC50 [1]: 30.4 µM; Activity [2]: 58%; Activity [3]: 42%; Activity [4]: 77%; inhibition [9]: Active; Activity [5]: 28%; IC50 [6]: 29 µM; Activity [7]: 13%

Q: With `O=C(O)c1ccc(NC(=O)c2ccccc2[Se][Se]c2ccccc2C(=O)Nc2ccc(C(=O)O)cc2)cc1` as the compound, how does the IC50 [10] read?
A: The IC50 was 20 µM.

Q: With `O=C(NC1CCCCC1)c1ccccc1[Se][Se]c1ccccc1C(=O)NC1CCCCC1` as the compound, how does the IC50 [1] read?
A: Its IC50 is greater than 40 µM.

Q: And the Activity [2]?
A: The Activity was 85%.

Q: And the Activity [3]?
A: Its Activity is 75%.

Q: What about the Activity [4] of the same compound?
A: The Activity was 92%.

Q: And the Activity [5]?
A: The Activity was 65%.

Q: What about the IC50 [6] of the same compound?
A: The IC50 was 90 µM.

Q: And the Activity [7]?
A: The Activity was 54%.

Q: Which IC50 [1] does the source give for `CC(C)CCNC(=O)c1ccccc1[Se][Se]c1ccccc1C(=O)NCCC(C)C` here?
A: The IC50 was greater than 40 µM.

Q: And the Activity [2]?
A: Its Activity is 49%.

Q: And the Activity [3]?
A: The Activity was 38%.

Q: What about the Activity [4] of the same compound?
A: The Activity was 65%.

Q: What about the Activity [5] of the same compound?
A: The Activity was 31%.

Q: And the IC50 [6]?
A: The IC50 was greater than 500 µM.

Q: And the Activity [7]?
A: The Activity was 21%.
